High-throughput results deposited in PubChem BioAssay by several laboratories.
The list is not random: actives were taken first. Their share in the collection is about 7.1%.
HCT116 PTEN-null = suppresses growth of cells with PTEN deletion | HCT116 PTEN-null viability, CellTiter-Glo, 60 h; hits give low values | viability, % at 10 µM | 140,000 tested, 1.2% active | AID 827;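 active = viability at or below a set limit, 4 SD under the median of all tested compounds, cut at about 3.7% in these data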;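 note: PTEN knockout HCT116 line with beta catenin targeted HCT116 as companion control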
Cav32 inh = blocks human Cav3.2 T-type calcium channel. B-score at 10 µM. Cav3.2-expressing cells, Fluo-4 calcium fluorescence FDSS; hits give low values. 100,000 tested, 4% active. O95180. AID 449739;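 active = single-dose well whose peak fluorescence ratio is a statistical outlier from its plate by either plate-standardised score or position-corrected B-score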
Target sequence (O95180 whole entry, looked up): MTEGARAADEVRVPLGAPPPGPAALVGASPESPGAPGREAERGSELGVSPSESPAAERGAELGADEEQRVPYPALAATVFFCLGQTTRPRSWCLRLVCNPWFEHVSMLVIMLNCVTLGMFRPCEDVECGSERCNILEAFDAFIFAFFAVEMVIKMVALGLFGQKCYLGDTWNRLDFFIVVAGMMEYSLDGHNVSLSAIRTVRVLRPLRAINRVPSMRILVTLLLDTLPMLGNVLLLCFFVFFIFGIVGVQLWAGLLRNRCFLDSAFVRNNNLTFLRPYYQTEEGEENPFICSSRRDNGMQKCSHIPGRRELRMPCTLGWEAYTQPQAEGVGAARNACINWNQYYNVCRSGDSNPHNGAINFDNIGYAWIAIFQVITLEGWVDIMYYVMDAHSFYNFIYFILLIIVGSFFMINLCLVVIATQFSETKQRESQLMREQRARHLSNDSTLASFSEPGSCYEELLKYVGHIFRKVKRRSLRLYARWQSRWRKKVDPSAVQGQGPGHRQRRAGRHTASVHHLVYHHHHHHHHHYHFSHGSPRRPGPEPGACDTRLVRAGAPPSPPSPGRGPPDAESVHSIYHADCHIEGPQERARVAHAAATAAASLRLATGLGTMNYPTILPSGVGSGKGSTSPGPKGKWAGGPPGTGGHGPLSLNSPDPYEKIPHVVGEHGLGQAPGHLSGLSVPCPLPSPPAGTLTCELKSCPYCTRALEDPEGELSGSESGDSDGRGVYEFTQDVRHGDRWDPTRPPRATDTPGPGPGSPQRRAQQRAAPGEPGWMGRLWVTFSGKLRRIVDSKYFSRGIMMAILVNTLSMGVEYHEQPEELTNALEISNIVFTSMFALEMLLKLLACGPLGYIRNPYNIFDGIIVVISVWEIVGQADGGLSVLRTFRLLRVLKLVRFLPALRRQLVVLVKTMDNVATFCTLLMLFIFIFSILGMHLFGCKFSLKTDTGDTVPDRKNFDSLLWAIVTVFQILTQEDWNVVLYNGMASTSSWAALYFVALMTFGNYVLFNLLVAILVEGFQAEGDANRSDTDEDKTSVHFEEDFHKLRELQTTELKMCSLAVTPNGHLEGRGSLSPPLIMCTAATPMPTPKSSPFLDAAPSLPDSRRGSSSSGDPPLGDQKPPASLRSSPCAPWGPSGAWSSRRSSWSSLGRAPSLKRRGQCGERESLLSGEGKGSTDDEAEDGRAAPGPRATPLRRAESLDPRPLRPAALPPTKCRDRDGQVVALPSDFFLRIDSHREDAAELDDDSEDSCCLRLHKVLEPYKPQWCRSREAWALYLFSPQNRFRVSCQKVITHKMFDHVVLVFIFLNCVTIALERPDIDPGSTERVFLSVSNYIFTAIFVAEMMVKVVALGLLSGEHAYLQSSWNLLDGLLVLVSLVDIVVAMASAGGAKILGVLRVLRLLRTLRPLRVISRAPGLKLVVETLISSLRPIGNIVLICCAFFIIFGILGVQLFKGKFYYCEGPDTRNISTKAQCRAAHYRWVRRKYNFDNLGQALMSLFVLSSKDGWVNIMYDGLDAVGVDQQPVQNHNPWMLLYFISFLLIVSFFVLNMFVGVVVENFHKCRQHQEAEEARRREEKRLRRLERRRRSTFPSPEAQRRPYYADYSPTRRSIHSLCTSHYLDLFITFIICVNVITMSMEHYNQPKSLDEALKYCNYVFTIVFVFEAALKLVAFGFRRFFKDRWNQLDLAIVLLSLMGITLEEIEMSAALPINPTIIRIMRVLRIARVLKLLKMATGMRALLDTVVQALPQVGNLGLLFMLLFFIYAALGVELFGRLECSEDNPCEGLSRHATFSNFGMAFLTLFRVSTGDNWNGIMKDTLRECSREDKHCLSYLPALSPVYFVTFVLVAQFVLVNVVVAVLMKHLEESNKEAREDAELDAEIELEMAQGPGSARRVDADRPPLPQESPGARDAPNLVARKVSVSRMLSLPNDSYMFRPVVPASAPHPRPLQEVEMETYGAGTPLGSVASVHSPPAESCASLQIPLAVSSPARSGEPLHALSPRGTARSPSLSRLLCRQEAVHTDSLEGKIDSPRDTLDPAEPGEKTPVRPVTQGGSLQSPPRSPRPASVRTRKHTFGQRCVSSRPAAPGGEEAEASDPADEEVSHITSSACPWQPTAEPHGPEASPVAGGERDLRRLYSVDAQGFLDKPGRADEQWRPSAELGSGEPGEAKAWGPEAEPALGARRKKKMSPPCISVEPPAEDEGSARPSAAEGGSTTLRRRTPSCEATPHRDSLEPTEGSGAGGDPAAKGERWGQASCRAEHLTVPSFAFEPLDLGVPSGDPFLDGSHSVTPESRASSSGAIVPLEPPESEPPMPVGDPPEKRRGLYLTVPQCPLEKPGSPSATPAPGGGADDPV
Lung fibro prol = blocks proliferation of human lung fibroblasts; LL 47 human lung fibroblast viability, ATP luminescence; hits give low values; viability, % at 10 µM; 85,000 tested, 1.1% active;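 active = viability at or below 50% in the single dose screen; inactive = viability above 50%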;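 note: compound exposure lasted 72 h before the ATP readout; 100% = median luminescence of untreated cell-only wells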
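test system = LL 47 human lung fibroblasts | amount = 1,150 fibroblasts seeded per well | medium = 15% FBS in IMEM | times = overnight cell rest, 72 h compound treatment at 37 °C | measured by = CellTiter-Glo luminescence measuring cellular ATP | read-out = viability percentage against median untreated-cell control | benchmarks = cell-only wells, no compound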
H69AR growth 86K = blocks growth of human H69AR lung tumor cells. H69AR lung tumor viability, ATP luminescence, 72 h; hits give low values. viability, % at 10 µM. 85,000 tested, 6% active. AID 598;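 active = viability at or below 40%; inactive = viability above 40%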;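 note: multidrug resistant small cell line overexpressing MRP-1 efflux transporter; 100% = mean luminescence of untreated control wells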
HUVEC prolif 384 = blocks proliferation of human endothelial cells. viability, % at 10 µM (by protocol). 86,000 tested, 1.1% active. AID 648. HUVEC proliferation, CellTiter-Glo luminescence, 72 h; hits give low values;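 active = viability at or below 30%; inactive = viability above 30%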;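 note: 100% = median luminescence of DMSO-only cell control wells on each plate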
bCat KO growth = beta-catenin-lacking colon tumor cell growth suppression | HCT116 beta-catenin knockout viability, CellTiter-Glo, 60 h; hits give low values | viability, % at 10 µM | 140,000 tested, 1.5% active | AID 818;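 active = viability at or under a set limit, the compound median less 4 SD, cut at about 6% in these data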;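 note: 0% = Hyamine 1622 control at 20 µM and 100% = untreated cell control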
* = called active by the depositor.

`Cc1sc(NC(=O)c2sc3nc4c(C)cccc4cc3c2N)c(C#N)c1C` gave HCT116 PTEN-null 9, Cav32 inh -2.1 and bCat KO growth 3.6*.
For Cc1cc(C(=O)Nc2sc3c(c2C#N)CCC3)no1 the results were HCT116 PTEN-null 54, Cav32 inh -0.11, Lung fibro prol 99, H69AR growth 86K 22*, HUVEC prolif 384 68 and bCat KO growth 60.
CC(=O)Nc1ccc(NC(=O)CSc2nnc(-c3ccco3)n2Cc2ccco2)cc1 was read as HCT116 PTEN-null 86, Cav32 inh 0.57, Lung fibro prol 94, H69AR growth 86K 11*, HUVEC prolif 384 92 and bCat KO growth 70.
For Cc1ccc(-c2cc(C(=O)N/N=C\c3cnn(C)c3C)c3ccccc3n2)cc1C the results were HCT116 PTEN-null 79, Cav32 inh 0.17 and bCat KO growth 91.
`COc1ccccc1N1CCN(c2nc3ccccc3nc2C(C#N)C(=O)OC(C)C)CC1` (stereo not drawn) gave HCT116 PTEN-null 62, Cav32 inh -8.5*, Lung fibro prol 97, H69AR growth 86K 82, HUVEC prolif 384 90 and bCat KO growth 68.
Screening O=C(NC(=S)Nc1ccccc1)c1csnn1 returned HCT116 PTEN-null 105, Cav32 inh -0.87 and bCat KO growth 103.
Cc1ccc(-c2nnn(CC(=O)N(CC(=O)NC3CCCCC3)c3ccc(F)c(Cl)c3)n2)o1 was read as HCT116 PTEN-null 41, Cav32 inh -0.67, Lung fibro prol 40*, H69AR growth 86K 8.3*, HUVEC prolif 384 37 and bCat KO growth 42.
Screening CCOc1ccc2cc(C#N)c(SCC(=O)N3CCC(C)CC3)nc2c1 returned HCT116 PTEN-null 44, Cav32 inh 0.43, Lung fibro prol 79, H69AR growth 86K 23*, HUVEC prolif 384 48 and bCat KO growth 37.
`O=C(N/N=C/c1ccc(Sc2ccccn2)o1)c1cc2ccccc2cc1O` gave HCT116 PTEN-null 48, Cav32 inh -5* and bCat KO growth 35.
CCOc1ccc(N2C(=O)CC(Sc3ncccn3)C2=O)cc1 (stereo not drawn) was read as HCT116 PTEN-null 98, Cav32 inh 1.3, Lung fibro prol 97, H69AR growth 86K 88, HUVEC prolif 384 86 and bCat KO growth 92.
For CCOc1cc2c(C#N)c(N3CCCCC3)nc(N)c2c(N)n1 the results were HCT116 PTEN-null 88, Cav32 inh 0.88, Lung fibro prol 77, H69AR growth 86K 49, HUVEC prolif 384 69 and bCat KO growth 82.
Cc1nnc2n(c1=O)N=C(c1ccc(Cl)cc1)CS2 was read as HCT116 PTEN-null 94 and bCat KO growth 85.
COC(=O)C1=C(C)N(CCCC(=O)O)C(=O)NC1c1ccccc1Cl (stereo not drawn) was read as Cav32 inh 1.6.
Screening Cc1ccc2nc(/C(C#N)=C\c3ccc([N+](=O)[O-])o3)[nH]c2c1 returned HCT116 PTEN-null 1.5*, Cav32 inh -1.1 and bCat KO growth 1.9*.
Screening Cc1ccc(C(=O)NCC(=O)OC(C)C(=O)NCCC2=CCCCC2)cc1C (stereo not drawn) returned HCT116 PTEN-null 86 and bCat KO growth 88.
Screening CCOC(=O)c1cnc(SCc2nc(N)nc(Nc3ccc(F)cc3)n2)nc1N returned HCT116 PTEN-null 45, Cav32 inh -2.3, Lung fibro prol 91, H69AR growth 86K 36*, HUVEC prolif 384 99 and bCat KO growth 51.
CCc1ccc(-c2nc(CN3CCC(C(=O)NCc4ccc(F)cc4)CC3)c(C)o2)cc1 was read as HCT116 PTEN-null 51, Cav32 inh -7.3*, Lung fibro prol 96, H69AR growth 86K 3.3*, HUVEC prolif 384 14* and bCat KO growth 43.
`O=C(NCCc1c[nH]c2ccccc12)C(=O)NCC1OCCN1S(=O)(=O)c1ccc(F)cc1` (stereo not drawn) gave HCT116 PTEN-null 81, Cav32 inh -5.9* and bCat KO growth 86.
Screening O=C(CCC(=O)N/N=C/c1ccccc1O)NCc1ccccc1 returned HCT116 PTEN-null 83 and bCat KO growth 80.
Screening CCOc1ccc(C(CCc2ccccc2)NC(=O)c2ccccc2)cc1OCC (stereo not drawn) returned HCT116 PTEN-null 82, Cav32 inh -5.1* and bCat KO growth 91.
O=c1[nH]c(NC2CCCCC2)c([N+](=O)[O-])c(=O)[nH]1 was read as HCT116 PTEN-null 104 and bCat KO growth 94.
Screening O=C(Nc1ccc(S(=O)(=O)N2CCCCCC2)cc1)c1ccc(Br)o1 returned HCT116 PTEN-null 79, Cav32 inh -3.2*, Lung fibro prol 96, H69AR growth 86K 44, HUVEC prolif 384 54 and bCat KO growth 91.
Cc1cc2c(cc1C)CSC(c1ccccc1O)SC2 was read as HCT116 PTEN-null 76, Cav32 inh -0.058, Lung fibro prol 71, H69AR growth 86K 58, HUVEC prolif 384 34 and bCat KO growth 99.
CCN(CC)S(=O)(=O)c1ccc(O)c(NS(=O)(=O)c2ccccc2F)c1 was read as HCT116 PTEN-null 101 and bCat KO growth 95.
Screening O=C(CSc1ccc2ccccc2n1)N1CCC(c2noc3ccc(F)cc23)CC1 returned HCT116 PTEN-null 87, Cav32 inh -6.5*, Lung fibro prol 102, H69AR growth 86K 87, HUVEC prolif 384 93 and bCat KO growth 93.
For CCc1nc(N)c(C#N)c(-c2ccc(F)cc2)c1C the results were HCT116 PTEN-null 89, Cav32 inh -0.04, Lung fibro prol 105, H69AR growth 86K 92, HUVEC prolif 384 100 and bCat KO growth 95.
Cc1cc2nc(-c3ccc(SCC(=O)N4CCOCC4)nc3)[nH]c2cc1C was read as HCT116 PTEN-null 32, Cav32 inh 0.2, Lung fibro prol 91, H69AR growth 86K 28*, HUVEC prolif 384 45 and bCat KO growth 36.
Screening CC(C)c1ccc2c(c1)[C@H]1OCC[C@H]1[C@@H](c1cccs1)N2 returned HCT116 PTEN-null 18 and bCat KO growth 17.
COc1ccc2nc(NCCCNC(=O)c3cc(OC)c(OC)c(OC)c3)c(C#N)cc2c1 was read as HCT116 PTEN-null 98, Cav32 inh -1.2, Lung fibro prol 95, H69AR growth 86K 76, HUVEC prolif 384 90 and bCat KO growth 93.
Screening CC(C)Cc1nc2oc3c(NCC4CCCO4)ncnc3c2c2c1CCC2 (stereo not drawn) returned HCT116 PTEN-null 50, Cav32 inh -1.5, Lung fibro prol 85, H69AR growth 86K 33*, HUVEC prolif 384 53 and bCat KO growth 55.
c1ccc2cc(OCc3nc4ccccc4[nH]3)ccc2c1 was read as HCT116 PTEN-null 92, Cav32 inh -5.9*, Lung fibro prol 101, H69AR growth 86K 93, HUVEC prolif 384 93 and bCat KO growth 86.
O=[N+]([O-])c1ccc(Cl)cc1Sc1nc2ccccc2o1 was read as HCT116 PTEN-null 9, Cav32 inh -1.2, Lung fibro prol 95, H69AR growth 86K 25*, HUVEC prolif 384 41 and bCat KO growth 9.
Screening C=CCOC(=O)C1=C(C)OC(N)=C(C#N)C1c1c(C)nn(-c2ccccc2)c1Cl (stereo not drawn) returned HCT116 PTEN-null 98, Cav32 inh -9.2*, Lung fibro prol 91, H69AR growth 86K 29*, HUVEC prolif 384 85 and bCat KO growth 113.
